# Measurements taken from ChEMBL document CHEMBL3045496, “Antifeedant activity of ethanolic extract from Flourensia oolepis and isolation of pinocembrin as its active principle compound” (2009).
# Active and inactive are the calls of the source. The rule behind the calls is not given here.
# What was measured:
# Spodoptera litura = test: Antifeedant activity against third-instar Spodoptera litura assessed per cm2 leaf disk; assay type: functional
# Epilachna [1] = test: Antifeedant activity against third-instar Epilachna paenulata measured assessed per cm2 leaf disk; assay type: functional
# Epilachna [2] = test: Antifeedant activity against third-instar Epilachna paenulata measured assessed per cm2 leaf disk after 24 hr by leaf disk choice test; assay type: functional
# Method in brief: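 Two Cucurbita maxima seedling cotyledons in a Petri dish under a glass disk with two 1 cm2 holes: one solvent-treated, one solvent-control. A single larva is placed equidistant between them and feeds for 24 h. Area eaten is estimated visually by quarters, always by the same operator. AI% = [1−(T/C)]×100; means of 10 replicates.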
# Xanthogaleruca luteola [3] = test: Antifeedant activity against adult Xanthogaleruca luteola assessed per cm2 leaf disk after 24 hr by leaf-disk choice test
# Epilachna [4] = test: Antifeedant activity against third-instar Epilachna paenulata measured at 50 ug/cm2 leaf disk after 24 hr by leaf-disk choice test relative to control; assay type: functional
# Xanthogaleruca luteola [5] = test: Antifeedant activity against adult Xanthogaleruca luteola measured at 100 ug/cm2 leaf disk after 24 hr by leaf-disk choice test relative to control
# Epilachna [6] = test: Antifeedant activity against third-instar Epilachna paenulata measured at 5 ug/cm2 leaf disk after 24 hr by leaf-disk choice test relative to control; assay type: functional
# Xanthogaleruca luteola [7] = test: Antifeedant activity against adult Xanthogaleruca luteola measured at 5 ug/cm2 leaf disk after 24 hr by leaf-disk choice test relative to control
# Epilachna [8] = test: Antifeedant activity against third-instar Epilachna paenulata measured at 1 ug/cm2 leaf disk after 24 hr by leaf disk choice test relative to control; assay type: functional
# Epilachna [9] = test: Antifeedant activity against third-instar Epilachna paenulata measured at 10 ug/cm2 leaf disk after 24 hr by leaf-disk choice test relative to control; assay type: functional
# Spodoptera frugiperda [10] = test: Antifeedant activity against third-instar Spodoptera frugiperda (fall armyworm) assessed per cm2 leaf disk after 3 to 4 hr by leaf-disk choice test; assay type: functional
# Spodoptera frugiperda [11] = test: Antifeedant activity against third-instar Spodoptera frugiperda (fall armyworm) measured at 10 ug/cm2 leaf disk after 3 to 4 hr by leaf-disk choice test relative to control; assay type: functional
# Method in brief: (§1)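 Two-choice leaf-disk assay with third-instar larvae collected in the field and kept on pumpkin for 2–3 days beforehand. Treated and solvent-control 1 cm2 disks of C. maxima cotyledon are offered together, and the area of each consumed (0–100%) is scored visually by quarters by the same operator. AI% = [1−(T/C)]×100; means of 10 replicates.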
# Spodoptera frugiperda [12] = test: Antifeedant activity against third-instar Spodoptera frugiperda (fall armyworm) measured at 50 ug/cm2 leaf disk after 3 to 4 hr by leaf-disk choice test relative to control; assay type: functional; method in brief: as §1
# Spodoptera frugiperda [13] = test: Antifeedant activity against third-instar Spodoptera frugiperda (fall armyworm) measured at 5 ug/cm2 leaf disk after 3 to 4 hr by leaf-disk choice test relative to control; assay type: functional; method in brief: as §1
# Spodoptera frugiperda [14] = test: Antifeedant activity against third-instar Spodoptera frugiperda (fall armyworm) measured at 100 ug/cm2 leaf disk after 3 to 4 hr by leaf-disk choice test relative to control; assay type: functional; method in brief: as §1
# Epilachna [15] = test: Antifeedant activity against third-instar Epilachna paenulata measured at 100 ug/cm2 leaf disk after 24 hr by leaf-disk choice test relative to control; assay type: functional
# Xanthogaleruca luteola [16] = test: Antifeedant activity against adult Xanthogaleruca luteola measured at 50 ug/cm2 leaf disk after 24 hr by leaf-disk choice test relative to control
# Xanthogaleruca luteola [17] = test: Antifeedant activity against adult Xanthogaleruca luteola measured at 10 ug/cm2 leaf disk after 24 hr by leaf-disk choice test relative to control
# Xanthogaleruca luteola [18] = test: Antifeedant activity against adult Xanthogaleruca luteola measured at 1 ug/cm2 leaf disk after 24 hr by leaf-disk choice test relative to control
structure (smiles),measurement,setting,value
COc1c(OC)c(O)c2c(=O)c(OC)c(-c3ccccc3)oc2c1OC,ED50,Spodoptera litura,7.16 µg
COc1ccc(-c2oc3c(OC)c(OC)c(OC)c(O)c3c(=O)c2OC)cc1 [5-HYDROXYAURANETIN],ED50,Spodoptera litura,42.8 µg
C[C@@H]1CC[C@H]2[C@@H](C)C(=O)O[C@@H]3O[C@@]4(C)CC[C@@H]1[C@]32OO4 [ARTEMISININ],ED50,Epilachna [1],14.7 µg
C/C=C(\C)C(=O)O[C@H]1C[C@@H](OC(C)=O)[C@@]2(C(=O)OC)CO[C@H]3[C@@H](O)[C@@](C)([C@]45O[C@@]4(C)[C@@H]4C[C@H]5O[C@@H]5OC=C[C@@]54O)[C@H]4[C@]1(CO[C@]4(O)C(=O)OC)[C@@H]32 [AZADIRACHTIN A],ED50,Epilachna [2],0.59 µg
Oc1cc(O)c2c(c1)OC(c1ccc(O)c(O)c1)C(O)C2 (configuration not stated) [CATECHIN],ED50,Epilachna [2],47.6 µg
same,ED50,Xanthogaleruca luteola [3],50.22 µg
O=c1cc(-c2ccccc2)oc2cc(O)cc(O)c12 [CHRYSIN],ED50,Spodoptera litura,635 µg
O=c1cc(-c2ccccc2)oc2ccccc12 [FLAVONE],ED50,Spodoptera litura,24.6 µg
CC(=O)O[C@@H]1C[C@H](O)[C@@]23COC(O)[C@]1(C)[C@@H]2C[C@@H](O)[C@]1(C)[C@@H]3[C@H](O)C(=O)[C@@]2(C)[C@H](c3ccoc3)C[C@H]3O[C@@]312 (some centres not stated) [MELIARTENIN],ED50,Epilachna [1],0.8 µg
O=C1C[C@@H](c2ccc(O)cc2)Oc2cc(O)cc(O)c21 [NARINGENIN],ED50,Epilachna [2],160.15 µg
O=C1C[C@@H](c2ccccc2)Oc2cc(O)cc(O)c21 [PINOCEMBRIN],AFI,Epilachna [4],90%
same,AFI,Xanthogaleruca luteola [5],98%
same,AFI,Epilachna [6],21%
same,AFI,Xanthogaleruca luteola [7],62%
same,AFI,Epilachna [8],12%
same,AFI,Epilachna [9],62%
same,ED50,Spodoptera frugiperda [10],8.86 µg
same,AFI,Spodoptera frugiperda [11],70%
same,ED50,Epilachna [2],7.98 µg
same,AFI,Spodoptera frugiperda [12],91%
same,AFI,Spodoptera frugiperda [13],21%
same,AFI,Spodoptera frugiperda [14],92%
same,AFI,Epilachna [15],99.1%
same,AFI,Xanthogaleruca luteola [16],94%
same,AFI,Xanthogaleruca luteola [17],62%
same,AFI,Xanthogaleruca luteola [18],0%
same,ED50,Xanthogaleruca luteola [3],6.13 µg
O=c1c(O)c(-c2ccc(O)c(O)c2)oc2cc(O)cc(O)c12 [QUERCETIN],ED50,Epilachna [2],9.26 µg
same,Activity,Spodoptera litura,inactive
same,ED50,Xanthogaleruca luteola [3],178.52 µg
C=C(C)[C@H]1Cc2c(ccc3c2O[C@@H]2COc4cc(OC)c(OC)cc4[C@@H]2C3=O)O1 [ROTENONE],ED50,Spodoptera litura,59.1 µg
CC(=O)O[C@@H]1C[C@H](O)[C@@]23CO[C@@H](O)[C@]1(C)[C@@H]2C[C@@H](O)[C@]1(C)[C@@H]3C(=O)[C@H](OC(C)=O)[C@@]2(C)[C@H](c3ccoc3)C[C@H]3O[C@]321 [TOOSENDANIN],ED50,Epilachna [1],3.69 µg
